Compound activity as filed in PubChem BioAssay.
Rows were chosen to be rich in hits. Some 3.8% of all compounds tested hit in one or more screens of this group.
hERG rescue: hERG (human) protection from proarrhythmic block; CHO-hERG, FluxOR thallium flux, dofetilide IC70 present; activation (rescue from dofetilide block), less the hit threshold, % at 10 µM; 310,000 compounds, 0.51% hits; AID 1511;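 active = activation above the mean of controls blocked by dofetilide plus 5 SD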;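 note: thallium influx through hERG after potassium depolarization seen as dye fluorescence rise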
KCNK3 inh: human KCNK3 channel inhibition, primary screen. O14649. CHO-KCNK3 thallium flux, FluxOR fluorescence; hits give low values. B-score at 10 µM. 340,000 compounds, 0.84% hits;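 active = B-score under library mean minus 4 SD, starting fluorescence ratio at most library mean plus 5 SD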;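 note: more negative B-score means stronger inhibition of thallium flux through KCNK3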
Target sequence (O14649 whole entry, looked up): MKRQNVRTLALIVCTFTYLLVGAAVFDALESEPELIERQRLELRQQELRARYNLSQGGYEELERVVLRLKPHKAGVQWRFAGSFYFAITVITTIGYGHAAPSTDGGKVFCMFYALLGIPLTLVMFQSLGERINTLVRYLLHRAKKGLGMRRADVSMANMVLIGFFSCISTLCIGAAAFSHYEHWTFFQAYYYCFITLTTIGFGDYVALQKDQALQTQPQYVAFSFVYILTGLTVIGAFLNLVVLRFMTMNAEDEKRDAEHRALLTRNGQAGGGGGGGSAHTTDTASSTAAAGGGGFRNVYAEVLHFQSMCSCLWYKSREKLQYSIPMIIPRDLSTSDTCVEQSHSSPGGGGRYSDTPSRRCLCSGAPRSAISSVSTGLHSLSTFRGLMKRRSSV
KCNQ1 act: potentiates or activates the human KCNQ1 potassium channel. P51787. CHO-K1 KCNQ1, thallium flux FluxOR fluorescence; hits give high values. B-score at 10 µM. 310,000 compounds, 0.35% hits;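 active = fluorescence ratio B-score, a plate-corrected score, at least three library SD, with initial intensity B-score within 5 SD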
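Medium – assay buffer, equal DMSO in all wells · Material – CHO-K1 cell line with stable KCNQ1 potassium channel expression · Signal – kinetic FluxOR thallium fluorescence, 10-s 1-Hz baseline, 110-s post-stimulus read · Compound – single concentration per compound, DMSO matched to controls · Schedule – 37 °C overnight plating, 90-min dark dye load, 20-min compound pretreatment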
KCNQ1 inh: blocks the human KCNQ1 potassium channel | CHO-K1 KCNQ1, FluxOR thallium flux fluorescence; hits give high values | B-score at 10 µM | P51787 | 310,000 compounds, 1.3% hits;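 active = compounds whose thallium flux B-score, printed positive for inhibition, exceeds three library SD while starting fluorescence stays within three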;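 note: channel opened by potassium depolarization with thallium stimulus after 20 min compound exposure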
Kir21 inh: inhibitors of mouse Kir2.1 inward-rectifier potassium channel; P35561; HEK293-Kir2.1, FluxOR thallium flux fluorescence; hits give low values; B-score at 10 µM; 310,000 compounds, 0.85% hits;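 active = fluorescence ratio B-score at or below minus 3 SD of library scores, with starting-brightness B-score within 2 SD, cut at about -4.2 in these data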;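 note: channel flux triggered by added potassium and thallium sulfate stimulus; B-score of peak minus minimum fluorescence over baseline after thallium stimulus; more negative B-score means stronger Kir2.1 block with less thallium influx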
KCNK9 inh: inhibitors of human KCNK9 two-pore domain potassium channel. 310,000 compounds, 1.2% hits. B-score at 10 µM. Q9NPC2. HEK293 KCNK9, FluxOR thallium flux fluorescence; hits give low values;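 active = ratio B-score over 3 SD below the library mean, with starting fluorescence within 5 SD of its mean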;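 note: negative B-score means less thallium flux so channel inhibition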
KCNK9 inh conf: human KCNK9 inhibitor confirmation. shares compounds with KCNK9 inh. HEK293 KCNK9 cells, FluxOR thallium flux fluorescence. inhibition, % at 10 µM. 4,900 compounds, 43% hits;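 active = thallium signal inhibited by more than 5 SD of the compound-free buffer control wells, on both duplicate plates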
Kir21 sel: tests whether KCNK9 modulators also affect mouse Kir2.1; shares compounds with KCNK9 inh; Kir2.1 cells, FluxOR thallium flux fluorescence; inhibition, % at 10 µM; 4,900 compounds, 4% hits; AID 492993;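 active = thallium signal drop more than 5 SD beyond the mean of the no-compound control wells, seen in both duplicate plates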;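 note: signal is fluorescence rise after thallium addition divided by baseline fluorescence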
HEK293 Tl ctr: second check of KCNK9 modulator effects in non-induced HEK293 cells | 4,900 compounds, 40% hits | shares compounds with KCNK9 inh | FluxOR thallium flux | inhibition, % at 10 µM | AID 492997;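 active = thallium signal drop beyond 5 SD of the untreated control mean, on both duplicate plates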
Large screens that a line does not name were inactive (follow-up assays come after a bar, where shown).

CC(C)CN(C(=O)c1ccc(Br)o1)C1CCS(=O)(=O)C1 (stereo not drawn)	none
COc1cc(C(=O)Nc2cc3c(cc2N2CCCCC2)n(C)c(=O)n3C)cc(OC)c1OC	KCNK9 inh -20 | KCNK9 inh conf 67% | Kir21 sel inactive | HEK293 Tl ctr inactive
CN(C)CCn1c(=O)n(C2CCCCC2)c(=O)c2c3c(sc21)CCCCC3	none | KCNK9 inh conf inactive | Kir21 sel inactive | HEK293 Tl ctr inactive
CCC(C)CCN1C(Nc2ccccc2)=NC[C@@H]1Cc1ccccc1 (stereo partly drawn)	none
CN(CC1CCOCC1)C(=O)CC1C(=O)NCCN1Cc1cccc(F)c1 (stereo not drawn)	none
Cc1ccc(OCCn2c(=S)[nH]c3ccccc32)c(C(C)C)c1	none | KCNK9 inh conf inactive | Kir21 sel 42% | HEK293 Tl ctr inactive
C/C(=N\NC(=O)c1ccccc1[N+](=O)[O-])c1ccc(Br)s1	none
C=CCOC(=O)C1=C(C)OC(N)=C(C#N)C1c1c(C)nn(-c2ccccc2)c1Cl (stereo not drawn)	KCNK3 inh -10, KCNK9 inh -8.4 | KCNK9 inh conf 50% | Kir21 sel inactive | HEK293 Tl ctr 34%
Cc1ccc(S(=O)(=O)N2CCSC2C(=O)O)cc1 (stereo not drawn)	none
CCOC(=O)C1=C(C)N=C2SC=C(C)N2C1c1ccc(OC)cc1 (stereo not drawn)	none
COc1ccc(Br)cc1C(=O)Nc1ccccc1-c1ccccc1	KCNK9 inh -10 | KCNK9 inh conf 52% | Kir21 sel inactive | HEK293 Tl ctr 42%
Cc1cccc(C(=O)N2c3ccccc3C(=O)OC2c2ccc3c(c2)OCO3)c1 (stereo not drawn)	none
Cc1nn(Cc2cccc(C(N)=O)c2)c(C)c1Br	none
C=CCCC(=O)N1CCCC(Cc2cccc(Cl)c2)(C(=O)OCC)C1 (stereo not drawn)	none
COc1cc(/C=C2\SC(=S)N(NS(=O)(=O)c3ccc(C)cc3)C2=O)ccc1O	none
CC(=O)c1ccc(S(=O)(=O)N2CCN(C(=O)CSC(=S)N3CCCC3)CC2)cc1	none
CCOc1ccc(C(=O)Nc2ccc(Cc3ccncc3)cc2)cc1Br	none | KCNK9 inh conf inactive | Kir21 sel inactive | HEK293 Tl ctr inactive
COc1ccccc1N1C(C)=CC(=C(C#N)c2nc3ccccc3s2)C=C1C	KCNK9 inh -8.4 | KCNK9 inh conf 37% | Kir21 sel inactive | HEK293 Tl ctr 70%
CC(C)CCNC(=O)c1onc(CSc2ccc(F)cc2)c1C(=O)NCCC(C)C	KCNQ1 inh 7 | KCNK9 inh conf inactive | Kir21 sel inactive | HEK293 Tl ctr inactive
COc1ccc(OCC(=O)NC(=S)Nc2ccc3c4c(cccc24)CC3)cc1	none | KCNK9 inh conf inactive | Kir21 sel inactive | HEK293 Tl ctr inactive
COc1ccc(Br)cc1C(=O)Nc1cccc(NC(=O)c2ccco2)c1	KCNK9 inh -18 | KCNK9 inh conf 59% | Kir21 sel inactive | HEK293 Tl ctr inactive
CC1(C)CN(C(Cc2ccccc2)C(N)=O)C1=O (stereo not drawn)	none
COc1ccc(C(C(=O)NC2CCCCC2)N(C(=O)c2snc(C(N)=O)c2N)c2ccc(OC)cc2OC)cc1 (stereo not drawn)	none
COc1cccc(CN(C)c2nc(-c3cccs3)nc3ccccc23)c1	KCNK9 inh -9.2 | KCNK9 inh conf 54% | Kir21 sel inactive | HEK293 Tl ctr 41%
CCOc1ccc(OCc2ccc(C(=O)N3CCCC(C)C3)cc2)cc1 (stereo not drawn)	none | KCNK9 inh conf inactive | Kir21 sel inactive | HEK293 Tl ctr inactive
CCn1c(-c2ccccc2)csc1=Nc1ccc(O)cc1	none
Cc1ccc(CNC(=O)C2CCCN(S(=O)(=O)N3CC(C)CC(C)C3)C2)cc1 (stereo not drawn)	none | KCNK9 inh conf inactive | Kir21 sel inactive | HEK293 Tl ctr inactive
